Results published in ChEMBL document CHEMBL3621175, “Second generation 2-aminoimidazole based advanced glycation end product inhibitors and breakers” (Bioorg Med Chem Lett, 2015).
Calls of active or inactive are those of the source. The calls are words filed in the database; no cut-off is given here.

Experiments:
[1] = Inhibition of advanced glycation end product formation assessed as protection of reactive primary amines by measuring increase in primary amine level at 100 uM incubated for 7 days using BSA and glycolaldehyde by TNBSA assay; format: physicochemical; conditions: 168 h
How it was run: (§1)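 BSA was modified with glycolaldehyde in the presence of 2-AIs. Total primary amines were quantified by TNBSA, independent of fluorescence. Protection appears as preserved free amines relative to GO-modified BSA, with basal free-amine level of BSA before GO/2-AI treatment as reference. DMSO and PBS served as vehicle controls, with aminoguanidine as comparator.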

[2] = Inhibition of advanced glycation end product formation using BSA and glycolaldehyde at 40 uM by standard fluorescence based assay; format: physicochemical
[3] = Inhibition of advanced glycation end product formation assessed as protection of reactive primary amines by measuring primary amine reduction using BSA and glycolaldehyde by TNBSA assay; format: physicochemical; set-up: scale not given: the % may be the effect or the level left; how it was run: as §1
[4] = Inhibition of advanced glycation end product formation using BSA and glycolaldehyde at 400 uM by standard fluorescence based assay; format: physicochemical
[5] = Induction of breaking of pre-formed advanced glycation end product formation using BSA assessed as restoration of glycated -BSA primary amine content after 24 hrs by TNBSA assay
[6] = Induction of breaking of pre-formed carboxymethyl lysine-enriched advanced glycation end product formation using BSA and glyoxylic acid assessed as increase in primary amine content at 400 uM after 24 hrs by TNBSA assay relative to 4,4'-(butane-1,4-diyl)bis(1H-imidazol-2-amine) dihydrochloride
[7] = Inhibition of advanced glycation end product formation assessed as protection of reactive primary amines by measuring increase in primary amine level at 100 uM incubated for 7 days using BSA and glycolaldehyde by TNBSA assay relative to control BSA; format: physicochemical; set-up: scale not given: the % may be the effect or the level left; conditions: 168 h; how it was run: as §1
[8] = Induction of breaking of pre-formed carboxymethyl lysine-enriched advanced glycation end product formation using BSA and glyoxylic acid assessed as increase in primary amine content at 400 uM after 24 hrs by TNBSA assay relative to pre-formed CML-enriched AGE
How it was run: (§2)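 CML-enriched AGE-BSA was pre-formed from 50 mg/mL BSA and 25 mM glyoxylic acid with sodium cyanoborohydride over 48 h, then purified by dialysis. The glycated protein was exposed to 2-AIs for 24 h. Free primary amines were quantified by TNBSA and compared with untreated CML-BSA. DMSO and PBS served as vehicle controls, with aminoguanidine as reference.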

[9] = Induction of breaking of pre-formed carboxymethyl lysine-enriched advanced glycation end product formation using BSA and glyoxylic acid assessed as increase in primary amine content at 400 uM after 24 hrs by TNBSA assay relative to BSA alone; how it was run: as §2

Structure (SMILES)	inhibition (INH) [1]	Activity [6]	Activity [8]	Activity [9]	further results
Nc1nc(CCCCc2c[nH]c(N)n2)c[nH]1	Active	–	–	–	inhibition (INH) [2]: 5.6%; Activity [3]: 3.6%; inhibition (INH) [4]: 44.6%; Activity [5]: 78.9%
NCCCCc1c[nH]c(N)n1	Active	64.5%	97.9%	52.5%	Activity [7]: 44.6%
Nc1nc(Cc2c[nH]c3ccccc23)c[nH]1	Active	–	–	–	–
N=C(N)NCCCc1c[nH]c(N)n1	Active	–	–	–	–
Nc1nc(Cc2ccc(O)cc2)c[nH]1	Active	–	–	–	–
NCCCc1c[nH]c(N)n1	Active	79.4%	110%	67.5%	–
Nc1nc(Cc2c[nH]cn2)c[nH]1	Active	–	–	–	–
N=C(N)NN	–	inactive	inactive	inactive	–
